ChEMBL document CHEMBL4251599, “Synthesis and biological evaluation of coumarin derivatives containing imidazole skeleton as potential antibacterial agents” (Eur J Med Chem, 2018)
Values after ≈ are worked out from the molar mass of the structure shown.

Legend:
Staphylococcus aureus [1] = experiment: Bactericidal activity against Staphylococcus aureus ATCC 29213 incubated for 24 hrs followed by re-plating on nutrient agar and measured after overnight incubation by two fold serial dilution method; assay type: functional; conditions: ATCC 29213, 24 h
How it was run: (§1)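 After the MIC read, 100 µl from every tube without visible growth was spread on nutrient agar lacking compound. Plates were incubated overnight at 28 ± 1 °C. MBC was taken as the lowest concentration killing >99.9% of the initial population, seen as no growth on agar.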

Escherichia coli [2] = experiment: Antibacterial activity against Escherichia coli ATCC 35150 after 24 hrs by two fold serial dilution method; assay type: functional; conditions: ATCC 35150, 24 h
How it was run: (§2)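 Broth two-fold serial dilution per CLSI, in nutrient broth. Inoculum from 24 h cultures at 28 ± 1 °C, adjusted in saline to 1×10^7-2×10^7 cfu/mL, then diluted to 1×10^5-2×10^5 cfu/mL. Test range 256 down to 0.50 µM and lower. Tubes held 24 h at 28 ± 1 °C. MIC read visually. Enrofloxacin and norfloxacin served as standards.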

Escherichia coli [3] = experiment: Bactericidal activity against Escherichia coli ATCC 35150 incubated for 24 hrs followed by re-plating on nutrient agar and measured after overnight incubation by two fold serial dilution method; assay type: functional; conditions: ATCC 35150, 24 h; how it was run: as §1
Streptococcus agalactiae [4] = experiment: Bactericidal activity against Streptococcus agalactiae WB1445 incubated for 24 hrs followed by re-plating on nutrient agar and measured after overnight incubation by two fold serial dilution method; assay type: functional; conditions: WB1445, 24 h; how it was run: as §1
Staphylococcus aureus [5] = experiment: Antibacterial activity against Staphylococcus aureus ATCC 29213 after 24 hrs by two fold serial dilution method; assay type: functional; conditions: ATCC 29213, 24 h; how it was run: as §2
Flavobacterium columnare [6] = experiment: Bactericidal activity against Flavobacterium columnare FC-G1 incubated for 24 hrs followed by re-plating on nutrient agar and measured after overnight incubation by two fold serial dilution method; assay type: functional; conditions: FC-G1, 24 h; how it was run: as §1
Flavobacterium columnare [7] = experiment: Antibacterial activity against Flavobacterium columnare FC-G1 after 24 hrs by two fold serial dilution method; assay type: functional; conditions: FC-G1, 24 h; how it was run: as §2
Streptococcus agalactiae [8] = experiment: Antibacterial activity against Streptococcus agalactiae WB1445 after 24 hrs by two fold serial dilution method; assay type: functional; conditions: WB1445, 24 h; how it was run: as §2
[9] = biological target: T1, Enoyl-(Acyl-carrier-protein) reductase II (Streptococcus agalactiae serotype V (strain ATCC BAA-611 / 2603 V/R), UniProt Q8E1K8); experiment: Inhibition of Streptococcus agalactiae WB1445 FabK in presence of t-O-NAC and NADH up to 1 min by spectrophotometric analysis
T1 sequence (Q8E1K8 whole entry): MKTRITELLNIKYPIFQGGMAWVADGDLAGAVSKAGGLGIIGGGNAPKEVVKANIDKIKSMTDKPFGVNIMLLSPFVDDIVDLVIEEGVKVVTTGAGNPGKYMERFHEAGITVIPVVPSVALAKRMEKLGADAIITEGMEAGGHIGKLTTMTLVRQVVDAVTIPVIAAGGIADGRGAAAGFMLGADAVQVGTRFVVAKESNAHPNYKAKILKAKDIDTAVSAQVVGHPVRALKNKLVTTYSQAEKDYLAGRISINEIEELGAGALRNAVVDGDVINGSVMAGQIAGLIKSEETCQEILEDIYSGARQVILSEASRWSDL
How it was run: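 Recombinant His-tagged FabK (20 µL of 150 µg/mL stock) was assayed in 100 µL of 0.1 M ADA-DTT, pH 6.5, against compounds at 128-1 µM, with 10 µL of 4 mM t-O-NAC. Addition of 20 µL of 2 mM NADH started the reaction. Absorbance at 340 nm was read for 1 min. IC50 was estimated from dose-response curves.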

[10] = Inhibition of Escherichia coli ATCC 35150 FabI in presence of t-O-NAC and NADH up to 1 min by spectrophotometric analysis
How it was run: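 Recombinant His-tagged FabI, expressed in E. coli BL21(DE3) and purified on Ni-NTA, was used at 20 µL of 100 µg/mL stock in 0.1 M PBS-DTT. Compounds were tested at 128-1 µM with 10 µL of 4 mM t-O-NAC, and 20 µL of 2 mM NADH started the reaction. NADH oxidation was followed at 340 nm for 1 min. IC50 came from dose-response plots.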

Row | Compound | MIC (Escherichia coli [2]) [µM] | MIC (Staphylococcus aureus [5]) [µM] | MIC (Flavobacterium columnare [7]) [µM] | MIC (Streptococcus agalactiae [8]) [µM] | IC50 [9] [µM] | IC50 [10] [µM] | MBC (Staphylococcus aureus [1]) [µM] | MBC (Escherichia coli [3]) [µM] | MBC (Streptococcus agalactiae [4]) [µM] | MBC (Flavobacterium columnare [6]) [µM]
1 | O=c1ccc2ccc(OCCCCBr)cc2o1 | > 256 | > 256 | > 256 | > 256 |  |  | > 256 | > 256 | > 256 | > 256
2 | CCn1cc(C(=O)O)c(=O)c2cc(F)c(N3CCNCC3)cc21 [NORFLOXACIN] | 1 (≈ 0.319 µg/mL) | 32 (≈ 10.2 µg/mL) | 32 (≈ 10.2 µg/mL) | 64 (≈ 20.4 µg/mL) |  |  | 64 (≈ 20.4 µg/mL) | 2 (≈ 0.639 µg/mL) | 128 (≈ 40.9 µg/mL) | 128 (≈ 40.9 µg/mL)
3 | O=c1ccc2ccc(OCCCCCCCCn3ccnc3-c3ccccc3)cc2o1 | > 256 | > 256 | > 256 | > 256 |  |  | > 256 | > 256 | > 256 | > 256
4 | O=c1ccc2ccc(OCCCCn3ccnc3-c3ccccc3)cc2o1 | 32 (≈ 11.5 µg/mL) | > 256 | > 256 | > 256 |  |  | > 256 | 128 (≈ 46.1 µg/mL) | > 256 | > 256
5 | O=c1ccc2ccc(OCCCCCCCCBr)cc2o1 | > 256 | > 256 | > 256 | > 256 |  |  | > 256 | > 256 | > 256 | > 256
6 | O=c1ccc2ccc(OCCCCCCn3ccnc3-c3ccccc3)cc2o1 | > 256 | > 256 | > 256 | > 256 |  |  | > 256 | > 256 | > 256 | > 256
7 | O=c1ccc2ccc(OCCn3cnc4ccccc43)cc2o1 | 128 (≈ 39.2 µg/mL) | 64 (≈ 19.6 µg/mL) | > 256 | > 256 |  |  | 256 (≈ 78.4 µg/mL) | 256 (≈ 78.4 µg/mL) | > 256 | > 256
8 | Cc1cc(=O)oc2cc(OCCCCCCCCBr)ccc12 | > 256 | > 256 | > 256 | > 256 |  |  | > 256 | > 256 | > 256 | > 256
9 | Cc1nccn1CCOc1ccc2ccc(=O)oc2c1 | 64 (≈ 17.3 µg/mL) | > 256 | > 256 | > 256 |  |  | > 256 | 256 (≈ 69.2 µg/mL) | > 256 | > 256
10 | O=c1ccc2ccc(OCCCCCCCCCCBr)cc2o1 | > 256 | > 256 | > 256 | > 256 |  |  | > 256 | > 256 | > 256 | > 256
11 | O=c1ccc2ccc(OCCn3ccnc3)cc2o1 | 128 (≈ 32.8 µg/mL) | > 256 | > 256 | > 256 |  |  | > 256 | 256 (≈ 65.6 µg/mL) | > 256 | > 256
12 | O=c1ccc2ccc(OCCn3ccnc3-c3ccccc3)cc2o1 | 128 (≈ 42.5 µg/mL) | > 256 | > 256 | > 256 |  |  | > 256 | 512 (≈ 170 µg/mL) | > 256 | > 256

Continued by falling MIC (Flavobacterium columnare [7]), values first:

Row | MIC (Escherichia coli [2]) [µM] | MIC (Staphylococcus aureus [5]) [µM] | MIC (Flavobacterium columnare [7]) [µM] | MIC (Streptococcus agalactiae [8]) [µM] | IC50 [9] [µM] | IC50 [10] [µM] | Compound | MBC (Staphylococcus aureus [1]) [µM] | MBC (Escherichia coli [3]) [µM] | MBC (Streptococcus agalactiae [4]) [µM] | MBC (Flavobacterium columnare [6]) [µM]
13 | 32 (≈ 10 µg/mL) | 64 (≈ 20 µg/mL) | 64 (≈ 20 µg/mL) | > 256 |  |  | O=c1ccc2ccc(OCCCCCCn3ccnc3)cc2o1 | 64 (≈ 20 µg/mL) | 64 (≈ 20 µg/mL) | > 256 | 128 (≈ 40 µg/mL)
14 |  |  | 64 (≈ 21.9 µg/mL) | 32 (≈ 10.9 µg/mL) | 7.68 | 79.5 | O=c1ccc2ccc(OCCCCCCCCn3cncn3)cc2o1 |  |  | 64 (≈ 21.9 µg/mL) | 128 (≈ 43.7 µg/mL)
15 | > 256 | 32 (≈ 12.5 µg/mL) | 8 (≈ 3.12 µg/mL) | 256 (≈ 100 µg/mL) |  |  | O=c1ccc2ccc(OCCCCCCCCn3cnc4ccccc43)cc2o1 | 128 (≈ 50 µg/mL) | > 256 | 512 (≈ 200 µg/mL) | 32 (≈ 12.5 µg/mL)
16 | > 256 | 32 (≈ 11.8 µg/mL) | 8 (≈ 2.95 µg/mL) | 8 (≈ 2.95 µg/mL) |  |  | Cc1cn(CCCCCCCCOc2ccc3c(C)cc(=O)oc3c2)cn1 | 256 (≈ 94.3 µg/mL) | > 256 | 32 (≈ 11.8 µg/mL) | 16 (≈ 5.9 µg/mL)
17 | 1 (≈ 0.359 µg/mL) | 2 (≈ 0.719 µg/mL) | 2 (≈ 0.719 µg/mL) | 8 (≈ 2.88 µg/mL) |  |  | CCN1CCN(c2cc3c(cc2F)c(=O)c(C(=O)O)cn3C2CC2)CC1 [ENROFLOXACIN] | 4 (≈ 1.44 µg/mL) | 2 (≈ 0.719 µg/mL) | 16 (≈ 5.75 µg/mL) | 2 (≈ 0.719 µg/mL)
